ChEMBL document CHEMBL4177764 (J Med Chem, 2018)
Calls of active or inactive are those of the source. The rule behind the calls is not given here.

How the values were obtained:
[1] = tested on: SH-SY5Y; assay: Antiproliferative activity against human SH-SY5Y cells after 72 hrs by CellTiter-Glo luminescent cell viability assay; type: functional, cell-based
[2] = tested on: SU-DHL-1; assay: Antiproliferative activity against human SU-DHL1 cells after 72 hrs by CellTiter-Glo luminescent cell viability assay; type: functional, cell-based
[3] = tested on: NCI-H3122; assay: Antiproliferative activity against human NCI-H3122 cells after 72 hrs by CellTiter-Glo luminescent cell viability assay; type: functional, cell-based
[4] = organism: Homo sapiens; assay: Antiproliferative activity against human CHLA20 cells after 72 hrs in presence of ABCB1 inhibitor tariquidar by CellTiter-Glo luminescent cell viability assay; type: functional, cell-based
[5] = tested on: KARPAS-299; assay: Antiproliferative activity against human KARPAS299 cells after 72 hrs by CellTiter-Glo luminescent cell viability assay; type: functional, cell-based
[6] = tested on: SH-SY5Y; assay: Antiproliferative activity against human SH-SY5Y cells after 72 hrs in presence of ABCB1 inhibitor tariquidar by CellTiter-Glo luminescent cell viability assay; type: functional, cell-based
[7] = target: T1, ALK tyrosine kinase receptor (Homo sapiens, UniProt Q9UM73); assay: Induction of ALK degradation in human Kelly cells at 100 nM after 8 hrs by immunoblot method; type: cell-based
Method in brief: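 Kelly cells were treated with 100 nM compound for varying times and lysed at each time point. ALK levels were read by immunoblot.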

[8] = target: T1, ALK tyrosine kinase receptor; assay: Induction of ALK degradation in human CHLA20 cells at 100 nM after 4 hrs in presence of ABCB1 inhibitor tariquidar by immunoblot method; type: cell-based
Method in brief: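 CHLA20 cells were co-treated with 125 nM tariquidar, then treated with 100 nM compound over a time course. ALK was read by immunoblot.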

[9] = target: Protein cereblon (Homo sapiens) (UniProt Q96SW2); assay: Displacement of Atto565-Lenalidomide from CRBN fused with DDB1deltaB (unknown origin) by fluorescence polarization assay
[10] = organism: Homo sapiens; assay: Antiproliferative activity against human CHLA20 cells after 72 hrs by CellTiter-Glo luminescent cell viability assay; type: functional, cell-based
[11] = target: Signal transducer and activator of transcription 3 (Homo sapiens) (UniProt P40763); assay: Inhibition of STAT3 phosphorylation at Y705 in human Kelly cells at 250 nM after 6 to 48 hrs by immunoblot method; type: cell-based
[12] = target: Signal transducer and activator of transcription 3 (Homo sapiens) (UniProt P40763); assay: Inhibition of STAT3 phosphorylation at Y705 in human CHLA20 cells at 250 nM after 6 to 48 hrs in presence of ABCB1 inhibitor tariquidar by immunoblot method; type: cell-based

T1 sequence (Q9UM73 19-1620 limits assumed): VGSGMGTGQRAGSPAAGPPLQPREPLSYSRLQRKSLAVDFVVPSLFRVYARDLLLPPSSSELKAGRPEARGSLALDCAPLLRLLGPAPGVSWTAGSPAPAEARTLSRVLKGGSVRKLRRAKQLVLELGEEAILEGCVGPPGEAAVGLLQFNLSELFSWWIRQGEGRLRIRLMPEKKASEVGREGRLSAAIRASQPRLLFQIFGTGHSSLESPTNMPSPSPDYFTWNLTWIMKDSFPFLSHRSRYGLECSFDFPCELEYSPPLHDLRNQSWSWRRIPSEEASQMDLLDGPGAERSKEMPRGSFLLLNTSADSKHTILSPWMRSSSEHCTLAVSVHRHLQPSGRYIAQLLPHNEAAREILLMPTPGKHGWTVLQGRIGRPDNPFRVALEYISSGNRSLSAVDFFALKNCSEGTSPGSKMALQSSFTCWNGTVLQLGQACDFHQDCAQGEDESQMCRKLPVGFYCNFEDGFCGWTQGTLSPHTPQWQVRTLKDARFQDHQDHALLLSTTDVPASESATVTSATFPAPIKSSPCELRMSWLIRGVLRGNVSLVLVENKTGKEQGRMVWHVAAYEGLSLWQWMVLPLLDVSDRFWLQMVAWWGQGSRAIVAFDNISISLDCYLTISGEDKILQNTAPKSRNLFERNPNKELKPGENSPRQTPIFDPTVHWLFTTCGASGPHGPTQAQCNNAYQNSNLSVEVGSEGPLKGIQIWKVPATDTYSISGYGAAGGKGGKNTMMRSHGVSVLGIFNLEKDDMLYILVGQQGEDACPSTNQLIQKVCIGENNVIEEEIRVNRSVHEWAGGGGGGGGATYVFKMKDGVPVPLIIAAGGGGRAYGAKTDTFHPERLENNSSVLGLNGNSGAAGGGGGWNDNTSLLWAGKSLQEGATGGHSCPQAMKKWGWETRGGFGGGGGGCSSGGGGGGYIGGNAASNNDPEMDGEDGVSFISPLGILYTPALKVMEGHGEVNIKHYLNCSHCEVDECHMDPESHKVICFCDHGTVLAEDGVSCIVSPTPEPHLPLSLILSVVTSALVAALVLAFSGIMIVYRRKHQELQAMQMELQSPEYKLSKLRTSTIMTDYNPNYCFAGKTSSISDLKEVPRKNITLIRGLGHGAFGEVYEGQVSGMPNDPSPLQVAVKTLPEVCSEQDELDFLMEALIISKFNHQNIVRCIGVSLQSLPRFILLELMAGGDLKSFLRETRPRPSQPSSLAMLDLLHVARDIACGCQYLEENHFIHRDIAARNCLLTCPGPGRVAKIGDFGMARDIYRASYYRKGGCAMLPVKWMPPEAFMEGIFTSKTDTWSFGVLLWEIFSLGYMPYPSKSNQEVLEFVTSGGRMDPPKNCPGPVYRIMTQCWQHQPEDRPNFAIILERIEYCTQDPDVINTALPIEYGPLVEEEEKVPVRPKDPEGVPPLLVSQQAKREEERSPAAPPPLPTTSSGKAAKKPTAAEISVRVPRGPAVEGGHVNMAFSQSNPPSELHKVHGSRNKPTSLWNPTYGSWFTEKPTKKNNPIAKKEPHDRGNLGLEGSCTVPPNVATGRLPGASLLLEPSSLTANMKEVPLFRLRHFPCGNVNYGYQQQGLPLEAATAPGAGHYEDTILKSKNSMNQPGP
Sequence of Protein cereblon (Homo sapiens) (Q96SW2 whole entry, the tested form may be a part): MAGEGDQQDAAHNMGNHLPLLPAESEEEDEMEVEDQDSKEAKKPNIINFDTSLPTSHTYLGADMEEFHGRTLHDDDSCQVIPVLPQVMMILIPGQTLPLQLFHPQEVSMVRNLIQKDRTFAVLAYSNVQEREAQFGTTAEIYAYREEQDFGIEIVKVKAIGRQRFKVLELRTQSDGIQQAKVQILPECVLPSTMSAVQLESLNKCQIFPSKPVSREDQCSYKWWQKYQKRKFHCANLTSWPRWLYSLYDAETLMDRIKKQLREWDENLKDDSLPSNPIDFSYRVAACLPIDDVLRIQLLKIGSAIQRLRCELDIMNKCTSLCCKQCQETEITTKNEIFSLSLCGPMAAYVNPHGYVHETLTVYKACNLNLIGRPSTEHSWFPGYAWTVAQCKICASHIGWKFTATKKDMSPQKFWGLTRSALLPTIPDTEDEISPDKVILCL
Sequence of Signal transducer and activator of transcription 3 (Homo sapiens) (P40763 whole entry): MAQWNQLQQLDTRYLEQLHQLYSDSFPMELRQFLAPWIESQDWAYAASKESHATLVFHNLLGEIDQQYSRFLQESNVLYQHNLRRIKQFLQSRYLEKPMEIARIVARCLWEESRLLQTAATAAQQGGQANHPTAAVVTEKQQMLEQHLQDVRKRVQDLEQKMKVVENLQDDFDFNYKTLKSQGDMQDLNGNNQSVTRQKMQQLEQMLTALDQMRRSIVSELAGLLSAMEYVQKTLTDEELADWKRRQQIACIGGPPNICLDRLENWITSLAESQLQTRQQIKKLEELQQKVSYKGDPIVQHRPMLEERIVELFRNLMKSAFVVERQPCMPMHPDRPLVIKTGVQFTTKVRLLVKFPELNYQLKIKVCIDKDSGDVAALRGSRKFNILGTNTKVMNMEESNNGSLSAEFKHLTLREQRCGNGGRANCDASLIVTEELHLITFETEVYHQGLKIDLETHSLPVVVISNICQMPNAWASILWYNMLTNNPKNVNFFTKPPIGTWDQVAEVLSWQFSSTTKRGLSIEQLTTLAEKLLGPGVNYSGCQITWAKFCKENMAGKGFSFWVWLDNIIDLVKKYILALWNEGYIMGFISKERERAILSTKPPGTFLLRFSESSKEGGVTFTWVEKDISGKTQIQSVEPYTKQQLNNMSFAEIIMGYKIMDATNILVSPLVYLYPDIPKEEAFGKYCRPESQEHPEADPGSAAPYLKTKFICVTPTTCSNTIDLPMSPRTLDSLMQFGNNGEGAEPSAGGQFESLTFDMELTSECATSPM

Activity [7]	Activity [8]	inhibition [9]	inhibition [11]	inhibition [12]	Compound	Activity [1]	Activity [2]	Activity [3]	Activity [4]	Activity [5]	Activity [6]	Activity [10]
Active	Active	inactive			Cc1cc(Nc2ncc(Cl)c(Nc3ccccc3S(=O)(=O)C(C)C)n2)c(OC(C)C)cc1C1CCN(CCOCCOCCNC(=O)CNc2cccc3c2C(=O)N(C2CCCNC2=O)C3=O)CC1 (stereo unspecified)	inactive	inactive	inactive	Active	inactive	Active	inactive
			inactive	inactive	Cc1cc(Nc2ncc(Cl)c(Nc3ccccc3S(=O)(=O)C(C)C)n2)c(OC(C)C)cc1C1CCNCC1	Active	Active	Active	Active	Active	Active	Active
Active	Active	inactive			COc1cc(N2CCN(CCOCCOCCNC(=O)CNc3cccc4c3C(=O)N(C3CCCNC3=O)C4=O)CC2)ccc1Nc1ncc(Cl)c(Nc2ccccc2S(=O)(=O)C(C)C)n1 (stereo unspecified)	inactive	inactive	inactive	Active	inactive	Active	inactive
					COc1cc(N2CCC(N3CCN(C)CC3)CC2)ccc1Nc1ncc(Cl)c(Nc2ccccc2S(=O)(=O)C(C)C)n1	Active	Active	Active	Active	Active	Active	Active
